CHRM1 antagonist: human CHRM1 antagonism. P11229. CHO-K1 hM1, Fluo-8 calcium fluorescence, ACh EC80 antagonist. inhibition, % at 3 µM. 1.3% of 360,000 active;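 active = percent inhibition above its own plate's cutoff, namely the mean of that plate's compound wells plus 3 SD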;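 also: peak over basal fluorescence ratio during 140 s after agonist addition; 0% = ACh EC80 plus DMSO and 100% = DMSO alone without agonist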
TAAR1 antagonist: human TAAR1 antagonism | AID 624466 | CHO RD-HGA16 TAAR1, Fluo-8 calcium fluorescence, antagonist | 1.5% of 360,000 active | inhibition, % at 3 µM;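 active = inhibition above a per-plate cutoff, the mean inhibition of test compounds on that plate plus 3 SD, cut at about 49% in these data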;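 also: 0% = DMSO plus EC80 beta-PEA response and 100% = DMSO alone without agonist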
Target sequence (Q96RJ0 whole entry, looked up): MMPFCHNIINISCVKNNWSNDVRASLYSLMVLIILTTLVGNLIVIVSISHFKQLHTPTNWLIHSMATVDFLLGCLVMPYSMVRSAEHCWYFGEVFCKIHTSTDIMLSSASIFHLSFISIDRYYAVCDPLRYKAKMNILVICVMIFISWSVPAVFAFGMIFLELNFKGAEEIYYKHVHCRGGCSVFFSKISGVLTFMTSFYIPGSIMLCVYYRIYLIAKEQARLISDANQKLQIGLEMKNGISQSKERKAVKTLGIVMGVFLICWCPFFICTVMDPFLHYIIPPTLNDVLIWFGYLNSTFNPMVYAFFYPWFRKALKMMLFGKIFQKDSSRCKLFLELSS
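System: RD-HGA16 CHO cells with stable hTAAR1 and Gα16 | Probe or stimulus: EC80 β-phenethylamine stimulus | Dosing: 3 µM, single point | Times: Dye loading 75 min at 37 °C, then 30 min room temperature | Measured by: Fluo-8 calcium-sensitive fluorescence | Read-out basis: % inhibition of agonist calcium response | Replicates: n of 1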
TAAR1 ag: agonists of human TAAR1 | Q96RJ0 | CHO RD-HGA16 TAAR1, Fluo-8 calcium fluorescence; vehicle wells 0%, saturating PEA agonist 100% | activation, % at 3 µM | 0.99% of 360,000 active | AID 624467;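 active = activation above the mean activation of all test compounds in the run plus 3 SD, cut at about 38% in these data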
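test system = CHO RD-HGA16 cells carrying human TAAR1 plus Gα16 | schedule = 17-24 h seeding, 75 min 37 °C dye, 30 min RT | compound dosing = 3 µM single concentration | control set = DMSO and PEA EC100 | replicates = n 1 | signal = Fluo-8 fluorescence, 5 s baseline then 140 s kinetic read | measure = percent activation vs PEA EC100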
M1 ag: agonists of human M1 muscarinic receptor; 0.33% of 360,000 active; activation, % at 3 µM; P11229; CHO-K1 hM1, Fluo-8 calcium fluorescence, agonist mode; 0% DMSO, 100% acetylcholine EC100;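 active = activation above the run's mean compound activation plus 3 SD, cut at about 16% in these data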;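 also: peak over basal fluorescence ratio within a 140 s kinetic read after compound addition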
M1 PAM: human CHRM1 positive allosteric modulation. P11229. CHO-K1 hM1, Fluo-8 calcium fluorescence, ACh EC20; 0% = ACh EC20, 100% = maximal ACh. activation, % at 3 µM. 0.088% of 360,000 active; in the data active = activation above about 19%, passing the limit was not always enough
TAAR1 nonsel count: nonselective antagonist in TAAR1 antagonist counter-screen; shares compounds with TAAR1 antagonist; 77% of 2,400 active; inhibition, % at 3 µM; counterscreen cell line, calcium fluorescence, antagonist mode; in the data active = inhibition above about 22%;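 also: CHO-Ga16 host cells stimulated with ATP at an EC80 level; 0% = agonist EC80 plus vehicle and 100% = vehicle without agonist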
TAAR1 ant conf: human TAAR1 antagonism, confirmed. TAAR1-expressing cells, fluorescence antagonist read-out. 40% of 2,400 active. inhibition, % at 3 µM. shares compounds with TAAR1 antagonist; in the data active = inhibition above about 49%;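 also: CHO-Ga16 host cells challenged with agonist PEA near its EC80; 0% = agonist at EC80 plus vehicle and 100% = vehicle with no agonist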
Ga16 ag counter: nonselective Ga16 agonist in TAAR1 antagonist counter-screen | shares compounds with TAAR1 antagonist | Ga16-expressing cells, calcium fluorescence, agonist counterscreen | activation, % at 3 µM | 18% of 2,400 active | AID 651953; in the data active = activation above about 12%;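 also: 0% = vehicle wells and 100% = saturating stimulus response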
TAAR1 ag counter: counter-screen for human TAAR1 antagonists: TAAR1 agonists; 2% of 2,400 active; AID 651955; shares compounds with TAAR1 antagonist; activation, % at 3 µM; hTAAR1 cell line, fluorescence activation, agonist mode; in the data active = activation above about 37%;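 also: CHO cells stably expressing TAAR1 with calcium dye readout; 0% = DMSO vehicle and 100% = full agonist response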
An asterisk follows results filed as active; / = no result shown. Compounds with a hit are over-represented: about 3.4% of the library has one in this group of screens.

SMILES | CHRM1 antagonist | TAAR1 antagonist | TAAR1 ag | M1 ag | M1 PAM | TAAR1 nonsel count | TAAR1 ant conf | Ga16 ag counter | TAAR1 ag counter
Cc1ccc(-c2cc(C(=O)Nc3ccccc3C(N)=O)c3ccccc3n2)o1 | 2 | 66* | 23 | 2 | 9 | 34* | 54* | 13* | 12
CCN(CC)S(=O)(=O)c1ccc(/C(O)=C(\C#N)c2nc3ccccc3n2C)cc1 | 3 | 63* | 35 | -6 | -10 | 35* | 49* | 13* | 14
COC(=O)C1=C(C)N(Cc2ccccc2C(F)(F)F)C(=NCc2cc(OC)c(OC)c(OC)c2)NC1c1ccc(Cl)cc1 (stereo unspecified) | / | -5 | 9 | / | / | / | / | / | /
CCOC(=O)c1sc(NC(=O)C(CC)OC(=O)C(CC(C)C)NC(=O)c2ccccc2)nc1C (stereo unspecified) | 8 | 65* | 11 | -3 | -13 | 39* | 57* | 7 | 4
c1ccc(N(c2ccccc2)c2nc(-n3ccnc3)nc(-n3ccnc3)n2)cc1 | 7 | 104* | 34 | -1 | -14 | 56* | 96* | 27* | 43*
O=C1ON=C(c2ccccc2)/C1=C/c1ccc(-c2ccccc2[N+](=O)[O-])o1 | 11 | 57* | 20 | -1 | 9 | 66* | 63* | 19* | 18
COC(=O)[C@@]12C[C@@H](CC(=O)NCCc3ccccc3OC)C(=O)N(Cc3ccccc3)C1=CCC(C)(C)C2 | / | -15 | 11 | / | / | / | / | / | /
O=C(NN1C(=O)/C(=C/c2ccc(O)cc2)SC1=S)c1ccccc1O | 14 | -1 | 7 | 11 | -2 | / | / | / | /
COc1ccc(C(C(=O)NC(C)(C)C)n2c(-c3ccc(-c4ccccc4)cc3)nc3ccccc32)cc1 (stereo unspecified) | / | -39 | 3 | / | / | / | / | / | /
COc1cc2oc3ccc(C#Cc4ccc(N)cc4)cc3c(=O)c2cc1OC | 16 | 56* | 12 | -6 | -9 | 25* | 31 | 3 | 0
Cc1ccc(Oc2cnc3ccccc3n2)cc1 | -17 | -9 | 24 | -6 | 15 | / | / | / | /
O/C(=C\c1nc2ccccc2[nH]1)c1cccs1 | -20 | 1 | 2 | -5 | 15 | / | / | / | /
COc1ccc(-c2cc(=O)c3cccc(CC(=O)O)c3o2)cc1 | / | -5 | 0 | / | / | / | / | / | /
COC(=O)c1ccc(COc2ccc(-c3nnn(CC(N)=O)n3)cc2)cc1 | -7 | -4 | 3 | -7 | 10 | / | / | / | /
O=c1c(-c2ccccc2)nc2ccccc2n1C(CCc1ccccc1)c1nc2ccccc2[nH]1 (stereo unspecified) | / | -15 | 0 | / | / | / | / | / | /
OC(c1ccccc1)(c1ccccc1)C1CCN(CCCOc2ccc(-c3ccc(F)cc3F)cc2)CC1 | / | 52* | 35 | / | / | 42* | 47 | 18* | 35
CCCNC(=O)c1cc2c(c(-c3cccc(-c4ccc(F)cc4)c3)n1)[C@H](CCO)N(S(=O)C(C)(C)C)C2 (stereo partly specified) | 33 | 47 | 14 | 0 | -13 | / | / | / | /
CC(C)c1nc2scc(-c3ccc(Cl)cc3)c2c(=O)n1N | 0 | 66* | 3 | 2 | 9 | 32* | 39 | 6 | 0
CCN=C(NCC)SC1CC(=O)N(c2ccc(OCC)cc2)C1=O (stereo unspecified) | 30* | 86* | 16 | 0 | -20 | 28* | 51* | 11 | 11
O=C1N[C@@H](Cc2ccccc2)COC(=O)[C@H](Cc2ccc(F)cc2)C/C=C\C[C@@H]1CC(=O)N(CCO)Cc1ccccc1 | 11 | 25 | 12 | -5 | -3 | / | / | / | /
Cc1nc(NCCc2ccc(Cl)cc2)c2nnn(Cc3ccccc3)c2n1 | -1 | 2 | 3 | -2 | 1 | / | / | / | /
COC(=O)[C@]12C[C@H](CC(=O)NCc3cccc4ccccc34)C(=O)N(CCC3=CCCCC3)C1=C[C@H](COCc1ccccc1)O[C@@H]2C | / | -5 | 0 | / | / | / | / | / | /
N#Cc1ccc2nc(-c3ccc(CN4CCC(c5nc6ccccc6[nH]5)CC4)cc3)c(-c3ccccc3)nc2c1 | / | 66* | 15 | / | / | 38* | 48 | 11 | 17
COC(=O)c1ccc(N2C(c3ccsc3)=Cc3cc4c(cc3C2CC(=O)c2ccco2)OCO4)cc1 (stereo unspecified) | / | -31 | 1 | / | / | / | / | / | /
COc1cccc(NC(=O)COc2cc(O)c3c(c2)OC(C)(C)CC3=O)c1 | 8 | 60* | 9 | -1 | -14 | 27* | 45 | 9 | 7
SMILES | CHRM1 antagonist | TAAR1 antagonist | TAAR1 ag | M1 ag | M1 PAM | TAAR1 nonsel count | TAAR1 ant conf | Ga16 ag counter | TAAR1 ag counter
COc1cc(-c2nc(C(=O)NCC3CCCO3)cc3c2[nH]c2ccccc23)cc(OC)c1OC (stereo unspecified) | 11 | 61* | 6 | -3 | -12 | 28* | 40 | 6 | 4
C[C@@H]1ON(C)[C@H]2C[C@H]3c4cc(-c5ccccc5)ccc4CCN3C[C@@H]12 | / | 5 | 0 | / | / | / | / | / | /
Cc1nn(CCc2nn[nH]n2)c2nc(C(F)(F)F)cc(C(F)(F)F)c12 | -1 | -4 | 7 | -1 | 3 | / | / | / | /
CN(C)c1ccc(C(C(=O)NCc2ccccc2)N(Cc2ccco2)C(=O)c2snc(C(N)=O)c2N)cc1 (stereo unspecified) | 28 | 71* | 18 | -4 | -17 | 27* | 58* | 8 | 11
C=CCCC1CN(Cc2ccc(OC)cc2)S(=O)(=O)c2c(Oc3cc(C)c(C)c(C)c3)cccc2O1 (stereo unspecified) | / | -7 | 0 | / | / | / | / | / | /
C[C@H](CO)N1C[C@H](C)[C@@H](CN(C)C(=O)Nc2ccc3c(c2)OCO3)Oc2c(NC(=O)Nc3ccccc3)cccc2C1=O | 17 | 58* | 7 | -2 | -6 | 26* | 41 | 3 | 4
Cc1ccc(-c2cc(C(=O)N3CCN(c4ccc(O)cc4)CC3)c3ccccc3n2)cc1 | 13 | 65* | 14 | 3 | -2 | 35* | 43 | 10 | 8
CCCc1cc(C(=O)Nc2ccc(C(=O)c3ccc(C)cc3)cc2)n(C)n1 | -4 | 64* | -1 | 1 | 7 | 29* | 49* | 3 | -2
O=C(Nc1ccc(Cl)cc1)N(Cc1cccs1)Cc1cccs1 | -7 | 71* | 14 | -3 | -13 | 29* | 45 | 5 | 1
CCOc1ccccc1NC(=O)CNC(=O)c1nn(-c2ccc(OC)c(OC)c2)c(=O)c2ccccc12 | 12 | 60* | 17 | -4 | -6 | 30* | 41 | 7 | 14
Cn1c(=O)c2c(nc(SCC(=O)N3c4ccccc4CCc4ccccc43)n2C)n(C)c1=O | 19 | -5 | 3 | -2 | -12 | / | / | / | /
